Results from ChEMBL document CHEMBL4673214, “Synthesis and antibacterial bioactivities of cationic deacetyl linezolid amphiphiles” (Eur J Med Chem, 2018).

Assays:
[1] = Solubility of the compound in water at room temperature; assay type: physicochemical; details: buffer
[2] = system: Staphylococcus aureus; assay: Antibacterial activity against methicillin-resistant Staphylococcus aureus clinical isolate 8 assessed as reduction in bacterial growth incubated for 16 to 20 hrs by CLSI-based broth microdilution method; assay type: functional; details: time 16-20 hrs
Method in brief: (§1)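 Clinical isolates tested by broth microdilution in cation-adjusted Mueller-Hinton broth. Cultures grown 4-6 h (~10^8 CFU/mL) were diluted to ~10^6 CFU/mL and mixed 1:1 with compound serial dilutions made from 256 down to 0.5 µg/mL (pre-mixing). Plates held at 37 °C for 16-20 h, then read for growth. Each concentration run in duplicate, whole experiment at least twice.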

[3] = system: Enterobacteriaceae; assay: Antibacterial activity against NDM1 producing carbapenem-resistant Enterobacteriaceae clinical isolate 10 assessed as reduction in bacterial growth incubated for 16 to 20 hrs by CLSI-based broth microdilution method; assay type: functional; details: time 16-20 hrs; method in brief: as §1
[4] = system: Enterobacteriaceae; assay: Antibacterial activity against NDM1 producing carbapenem-resistant Enterobacteriaceae clinical isolate 9 assessed as reduction in bacterial growth incubated for 16 to 20 hrs by CLSI-based broth microdilution method; assay type: functional; details: time 16-20 hrs; method in brief: as §1
[5] = system: Klebsiella pneumoniae; assay: Antibacterial activity against carbapenem-resistant Klebsiella pneumoniae clinical isolate 10 assessed as reduction in bacterial growth incubated for 16 to 20 hrs by CLSI-based broth microdilution method; assay type: functional; details: time 16-20 hrs; method in brief: as §1
[6] = system: Klebsiella pneumoniae; assay: Antibacterial activity against carbapenem-resistant Klebsiella pneumoniae clinical isolate 6 assessed as reduction in bacterial growth incubated for 16 to 20 hrs by CLSI-based broth microdilution method; assay type: functional; details: time 16-20 hrs; method in brief: as §1
[7] = system: Klebsiella pneumoniae; assay: Antibacterial activity against carbapenem-resistant Klebsiella pneumoniae clinical isolate 8 assessed as reduction in bacterial growth incubated for 16 to 20 hrs by CLSI-based broth microdilution method; assay type: functional; details: time 16-20 hrs; method in brief: as §1
[8] = system: Klebsiella pneumoniae; assay: Antibacterial activity against carbapenem-resistant Klebsiella pneumoniae clinical isolate 2 assessed as reduction in bacterial growth incubated for 16 to 20 hrs by CLSI-based broth microdilution method; assay type: functional; details: time 16-20 hrs; method in brief: as §1
[9] = system: Enterobacteriaceae; assay: Antibacterial activity against NDM1 producing carbapenem-resistant Enterobacteriaceae clinical isolate 5 assessed as reduction in bacterial growth incubated for 16 to 20 hrs by CLSI-based broth microdilution method; assay type: functional; details: time 16-20 hrs; method in brief: as §1
[10] = system: Enterobacteriaceae; assay: Antibacterial activity against NDM1 producing carbapenem-resistant Enterobacteriaceae clinical isolate 6 assessed as reduction in bacterial growth incubated for 16 to 20 hrs by CLSI-based broth microdilution method; assay type: functional; details: time 16-20 hrs; method in brief: as §1
[11] = system: Enterobacteriaceae; assay: Antibacterial activity against NDM1 producing carbapenem-resistant Enterobacteriaceae clinical isolate 4 assessed as reduction in bacterial growth incubated for 16 to 20 hrs by CLSI-based broth microdilution method; assay type: functional; details: time 16-20 hrs; method in brief: as §1
[12] = system: Staphylococcus aureus; assay: Antibacterial activity against methicillin-resistant Staphylococcus aureus clinical isolate 3 assessed as reduction in bacterial growth incubated for 16 to 20 hrs by CLSI-based broth microdilution method; assay type: functional; details: time 16-20 hrs; method in brief: as §1
[13] = system: Staphylococcus aureus; assay: Antibacterial activity against methicillin-resistant Staphylococcus aureus clinical isolate 1 assessed as reduction in bacterial growth incubated for 16 to 20 hrs by CLSI-based broth microdilution method; assay type: functional; details: time 16-20 hrs; method in brief: as §1
[14] = system: Klebsiella pneumoniae; assay: Antibacterial activity against carbapenem-resistant Klebsiella pneumoniae clinical isolate 4 assessed as reduction in bacterial growth incubated for 16 to 20 hrs by CLSI-based broth microdilution method; assay type: functional; details: time 16-20 hrs; method in brief: as §1
[15] = system: Enterobacteriaceae; assay: Antibacterial activity against NDM1 producing carbapenem-resistant Enterobacteriaceae clinical isolate 1 assessed as reduction in bacterial growth incubated for 16 to 20 hrs by CLSI-based broth microdilution method; assay type: functional; details: time 16-20 hrs; method in brief: as §1
[16] = system: Staphylococcus aureus; assay: Antibacterial activity against Staphylococcus aureus ATCC 29213 assessed as reduction in bacterial growth incubated for 16 to 20 hrs by CLSI-based broth microdilution method; assay type: functional; details: time 16-20 hrs
Method in brief: (§2)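 Broth microdilution following CLSI, in cation-adjusted Mueller-Hinton broth. Inoculum from a 4-6 h culture (~10^8 CFU/mL), diluted to ~10^6 CFU/mL. Water stocks were serially diluted in MHB (256 to 0.5 µg/mL) and mixed 1:1 with the inoculum. Plates ran 16-20 h at 37 °C. MIC was read visually. Each concentration was tested in duplicate, and the experiment was repeated at least twice.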

[17] = system: Enterobacteriaceae; assay: Antibacterial activity against NDM1 producing carbapenem-resistant Enterobacteriaceae clinical isolate 2 assessed as reduction in bacterial growth incubated for 16 to 20 hrs by CLSI-based broth microdilution method; assay type: functional; details: time 16-20 hrs; method in brief: as §1
[18] = system: Salmonella enterica; assay: Antibacterial activity against Salmonella enterica ATCC 8387 assessed as reduction in bacterial growth incubated for 16 to 20 hrs by CLSI-based broth microdilution method; assay type: functional; details: time 16-20 hrs; method in brief: as §2
[19] = system: Enterobacteriaceae; assay: Antibacterial activity against NDM1 producing carbapenem-resistant Enterobacteriaceae clinical isolate 8 assessed as reduction in bacterial growth incubated for 16 to 20 hrs by CLSI-based broth microdilution method; assay type: functional; details: time 16-20 hrs; method in brief: as §1
[20] = system: Klebsiella pneumoniae; assay: Antibacterial activity against carbapenem-resistant Klebsiella pneumoniae clinical isolate 9 assessed as reduction in bacterial growth incubated for 16 to 20 hrs by CLSI-based broth microdilution method; assay type: functional; details: time 16-20 hrs; method in brief: as §1
[21] = system: Klebsiella pneumoniae; assay: Antibacterial activity against carbapenem-resistant Klebsiella pneumoniae clinical isolate 7 assessed as reduction in bacterial growth incubated for 16 to 20 hrs by CLSI-based broth microdilution method; assay type: functional; details: time 16-20 hrs; method in brief: as §1
[22] = system: Staphylococcus aureus; assay: Antibacterial activity against methicillin-resistant Staphylococcus aureus clinical isolate 10 assessed as reduction in bacterial growth incubated for 16 to 20 hrs by CLSI-based broth microdilution method; assay type: functional; details: time 16-20 hrs; method in brief: as §1
[23] = system: Enterococcus faecalis; assay: Antibacterial activity against Enterococcus faecalis ATCC 29212 assessed as reduction in bacterial growth incubated 16 to 20 hrs by CLSI-based broth microdilution method; assay type: functional; details: time 16-20 hrs; method in brief: as §2
[24] = system: Staphylococcus aureus; assay: Antibacterial activity against methicillin-resistant Staphylococcus aureus clinical isolate 7 assessed as reduction in bacterial growth incubated for 16 to 20 hrs by CLSI-based broth microdilution method; assay type: functional; details: time 16-20 hrs; method in brief: as §1
[25] = system: Staphylococcus aureus; assay: Antibacterial activity against methicillin-resistant Staphylococcus aureus clinical isolate 9 assessed as reduction in bacterial growth incubated for 16 to 20 hrs by CLSI-based broth microdilution method; assay type: functional; details: time 16-20 hrs; method in brief: as §1
[26] = system: Escherichia coli; assay: Antibacterial activity against Escherichia coli ATCC 25922 assessed as reduction in bacterial growth incubated 16 to 20 hrs by CLSI-based broth microdilution method; assay type: functional; details: time 16-20 hrs; method in brief: as §2
[27] = system: Staphylococcus aureus; assay: Antibacterial activity against methicillin-resistant Staphylococcus aureus clinical isolate 6 assessed as reduction in bacterial growth incubated for 16 to 20 hrs by CLSI-based broth microdilution method; assay type: functional; details: time 16-20 hrs; method in brief: as §1
[28] = system: Klebsiella pneumoniae; assay: Antibacterial activity against carbapenem-resistant Klebsiella pneumoniae clinical isolate 5 assessed as reduction in bacterial growth incubated for 16 to 20 hrs by CLSI-based broth microdilution method; assay type: functional; details: time 16-20 hrs; method in brief: as §1
[29] = system: Staphylococcus aureus; assay: Antibacterial activity against methicillin-resistant Staphylococcus aureus clinical isolate 2 assessed as reduction in bacterial growth incubated for 16 to 20 hrs by CLSI-based broth microdilution method; assay type: functional; details: time 16-20 hrs; method in brief: as §1
[30] = system: Klebsiella pneumoniae; assay: Antibacterial activity against carbapenem-resistant Klebsiella pneumoniae clinical isolate 3 assessed as reduction in bacterial growth incubated for 16 to 20 hrs by CLSI-based broth microdilution method; assay type: functional; details: time 16-20 hrs; method in brief: as §1
[31] = system: Klebsiella pneumoniae; assay: Antibacterial activity against carbapenem-resistant Klebsiella pneumoniae clinical isolate 1 assessed as reduction in bacterial growth incubated for 16 to 20 hrs by CLSI-based broth microdilution method; assay type: functional; details: time 16-20 hrs; method in brief: as §1
[32] = Hemolytic activity in sheep RBC incubated for 1 hr; assay type: ADME, cell-based, Ovis aries, Erythrocyte; details: sheep red blood cells (erythrocytes)
Method in brief: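 Sheep RBCs were resuspended at 5% in PBS and mixed 3:1 with serial dilutions (2560 to 5 µg/mL, pre-mixing levels), then incubated 1 h at 37 °C. After centrifugation, supernatant A540 was read. Hemolysis % was calculated as (A−A0)/(Atotal−A0)×100, with untreated RBCs as 0% and 0.1% Triton X-100 as total lysis.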

[33] = system: Enterobacteriaceae; assay: Antibacterial activity against NDM1 producing carbapenem-resistant Enterobacteriaceae clinical isolate 3 assessed as reduction in bacterial growth incubated for 16 to 20 hrs by CLSI-based broth microdilution method; assay type: functional; details: time 16-20 hrs; method in brief: as §1
[34] = system: Staphylococcus aureus; assay: Antibacterial activity against methicillin-resistant Staphylococcus aureus clinical isolate 4 assessed as reduction in bacterial growth incubated for 16 to 20 hrs by CLSI-based broth microdilution method; assay type: functional; details: time 16-20 hrs; method in brief: as §1
[35] = system: Staphylococcus aureus; assay: Antibacterial activity against methicillin-resistant Staphylococcus aureus clinical isolate 5 assessed as reduction in bacterial growth incubated for 16 to 20 hrs by CLSI-based broth microdilution method; assay type: functional; details: time 16-20 hrs; method in brief: as §1
[36] = system: Enterobacteriaceae; assay: Antibacterial activity against NDM1 producing carbapenem-resistant Enterobacteriaceae clinical isolate 7 assessed as reduction in bacterial growth incubated for 16 to 20 hrs by CLSI-based broth microdilution method; assay type: functional; details: time 16-20 hrs; method in brief: as §1

Row | Compound | solubility [1] | MIC [2] | MIC [3] | MIC [4] | MIC [5] | MIC [6] | MIC [7] | MIC [8] | MIC [9] | MIC [10] | MIC [11] | MIC [12] | MIC [13] | MIC [14] | MIC [15] | MIC [16] | MIC [17] | MIC [18] | MIC [19] | MIC [20] | also measured
1 | CCCCCCCCCCCCCC[N+](C)(C)CC(=O)NC[C@H]1CN(c2ccc(N3CCOCC3)c(F)c2)C(=O)O1.[Cl-] | Soluble | 4 µg/mL | 16 µg/mL | 16 µg/mL | 32 µg/mL | 32 µg/mL | 32 µg/mL | 32 µg/mL | 32 µg/mL | 32 µg/mL | 64 µg/mL | 2 µg/mL | 4 µg/mL | 32 µg/mL | > 64 µg/mL | 4 µg/mL | > 64 µg/mL | 16 µg/mL | 16 µg/mL | 32 µg/mL | MIC [21]: 32 µg/mL; MIC [22]: 8 µg/mL; MIC [23]: 4 µg/mL; MIC [24]: 2 µg/mL; MIC [25]: 2 µg/mL; MIC [26]: 16 µg/mL; MIC [27]: 2 µg/mL; MIC [28]: 32 µg/mL; MIC [29]: 16 µg/mL; MIC [30]: 16 µg/mL; MIC [31]: 32 µg/mL; HC50 at 1 h [32]: 60 µg/mL; MIC [33]: 32 µg/mL; MIC [34]: 4 µg/mL; MIC [35]: 4 µg/mL; MIC [36]: 16 µg/mL
2 | CCCCCCCCCCCN(C[C@H]1CN(c2ccc(N3CCOCC3)c(F)c2)C(=O)O1)C(=O)[C@@H](N)CCCN=C(N)N.Cl.Cl.Cl | Soluble | 4 µg/mL | 8 µg/mL | 16 µg/mL | 16 µg/mL | 16 µg/mL | 8 µg/mL | 16 µg/mL | 16 µg/mL | 16 µg/mL | 64 µg/mL | 4 µg/mL | 2 µg/mL | 8 µg/mL | > 64 µg/mL | 4 µg/mL | > 64 µg/mL | 8 µg/mL | 16 µg/mL | 8 µg/mL | MIC [21]: 32 µg/mL; MIC [22]: 4 µg/mL; MIC [23]: 8 µg/mL; MIC [24]: 4 µg/mL; MIC [25]: 4 µg/mL; MIC [26]: 8 µg/mL; MIC [27]: 4 µg/mL; MIC [28]: 16 µg/mL; MIC [29]: 8 µg/mL; MIC [30]: 8 µg/mL; MIC [31]: 16 µg/mL; MIC [33]: 16 µg/mL; MIC [34]: 4 µg/mL; MIC [35]: 8 µg/mL; MIC [36]: 16 µg/mL
3 | CCCCCCCCCCCC[N+](C)(C)CC(=O)NC[C@H]1CN(c2ccc(N3CCOCC3)c(F)c2)C(=O)O1.[Cl-] | Soluble | 8 µg/mL | 32 µg/mL | 16 µg/mL | 64 µg/mL | 32 µg/mL | 32 µg/mL | 32 µg/mL | 32 µg/mL | 16 µg/mL | 64 µg/mL | 2 µg/mL | 4 µg/mL | 64 µg/mL | > 64 µg/mL | 8 µg/mL | > 64 µg/mL | 16 µg/mL | 16 µg/mL | 64 µg/mL | MIC [21]: 64 µg/mL; MIC [22]: 8 µg/mL; MIC [23]: 4 µg/mL; MIC [24]: 4 µg/mL; MIC [25]: 8 µg/mL; MIC [26]: 16 µg/mL; MIC [27]: 4 µg/mL; MIC [28]: 64 µg/mL; MIC [29]: 8 µg/mL; MIC [30]: 64 µg/mL; MIC [31]: 32 µg/mL; MIC [33]: 64 µg/mL; MIC [34]: 16 µg/mL; MIC [35]: 4 µg/mL; MIC [36]: 32 µg/mL
